# Only some compounds are listed: those with a hit (about 2.1% of all), similar ones and a draw of the others.
# UCH37 inh: blocks the human deubiquitinase UCH37; purified proteasome/UCH37, Ub-AMC cleavage fluorescence; Q9Y5K5; inhibition, % (test concentration not listed); AID 588478; hit rate 0.33% among 330,000;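 active = mean inhibition over replicate wells above about 20%, limit read from the data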;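 note: 0% = compound-free wells with enzyme and 100% = wells lacking proteasome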
# Target sequence (Q9Y5K5 whole entry, looked up): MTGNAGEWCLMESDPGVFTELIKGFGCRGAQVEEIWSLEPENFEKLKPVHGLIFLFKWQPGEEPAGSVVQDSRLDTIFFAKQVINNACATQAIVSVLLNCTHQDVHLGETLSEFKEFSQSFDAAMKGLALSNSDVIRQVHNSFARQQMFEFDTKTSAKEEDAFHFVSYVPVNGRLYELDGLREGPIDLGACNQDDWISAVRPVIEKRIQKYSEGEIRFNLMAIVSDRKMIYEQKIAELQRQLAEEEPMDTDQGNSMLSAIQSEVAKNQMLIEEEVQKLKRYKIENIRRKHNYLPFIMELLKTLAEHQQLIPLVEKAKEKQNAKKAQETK
#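 Reagent: Ub-AMC substrate; assay system: Proteasome-associated human UCH37 deubiquitinase; controls: no-proteasome and no-compound wells; read-out: % inhibition of Ub-AMC cleavage fluorescence; timing: 30 min preincubation with enzyme, 25 min cleavage at room temperature; signal: AMC fluorescence from Ub-AMC cleavage, excitation 355 nm, emission 460 nm; buffer or medium: Tris-HCl pH 7.4 plus ovalbumin, ATP-MgCl2, DTT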
# Cardio protect: myocardial damage modulation in H9c2 cells. H9c2 cardiomyocytes, H2O2 injury protection, ATPLite, 2 h. protection from H2O2 cell death, % at 20 µM. hit rate 0.63% among 360,000. AID 588492;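 active = compounds giving at least 50% protection of heart cells from peroxide-induced death in the single-dose screen, raw or plate-pattern-corrected value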;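 note: 0% = DMSO wells with peroxide and 100% = DMSO wells without peroxide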
# CRFR2-BP ag: agonists of human CRF-binding protein/CRF-R2 receptor complex. HEK293 CRF-R2/CRF-BP, calcium dye fluorescence (FLIPR); percent of saturating CRF peptide response. activation, % at 13.2 µM. hit rate 0.46% among 350,000. AID 588473;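 active = activation of at least 50%, plus an integration ratio under a set limit after plate pattern correction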;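 note: plate controls were neutral control wells without compound for no effect and CRF at EC100 for full effect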
# MIN6 prolif: inducers of beta-cell replication in MIN6 cells | hit rate 0.29% among 330,000 | MIN6 cells proliferation, ATPlite luminescence, 48 h; cells starved in 0.2% serum; 100% = growth in 10% serum | proliferation, % at 10 µM | AID 2380;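 active = compounds whose signal lies at least 3.5 SD above the mean of all wells on their plate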;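 note: 0% = DMSO-treated cells in low-serum medium and 100% = 10% serum control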
# iPSC survival up: hiPSC single-cell survival enhancement; ATPlite luminescence; 100% = ROCK inhibitor wells, 0% = DMSO; hit rate 0.044% among 360,000; survival enhancement, % at 20 µM; AID 602274; in the data active = survival enhancement above about 18%;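 note: cells exposed to compounds for 16 hours before the ATP read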
# CRFBP-R2 block: antagonists of CRF-binding protein/CRF-R2 receptor complex. HEK293 CRF-R2/CRF-BP, CRF-induced calcium fluorescence. inhibition, % at 11.8 µM. hit rate 0.59% among 350,000. AID 588475;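 active = inhibition of the ligand-induced calcium signal above about 50% at the single tested concentration, limit read from the data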
# Active calls of the source: *; / = no result given.
SMILES,UCH37 inh,Cardio protect,CRFR2-BP ag,MIN6 prolif,iPSC survival up,CRFBP-R2 block
Cc1ccc(CN2CCN(N=C/C=C/c3ccccc3[N+](=O)[O-])CC2)cc1,5,/,/,/,/,/
Cn1c(=O)c(C#N)c(-c2ccc(F)cc2)c2cc(C(=O)c3cc(Cl)cc(Cl)c3O)cnc21,8,-15,31,-7,0,53*
O=C(NCC1CCCO1)C1CCCN1C(=O)NC1CCCCC1 (stereo unspecified),2,1,-4,-5,-1,53*
CCn1nc(C)c(C=NNC(=O)Cn2nnnc2N)c1C,1,/,/,/,/,/
CCOc1cc2[nH]c(=O)n(Cc3ccccc3)c(=O)c2cc1OCC,-5,-2,-1,4,1,71*
CC(=O)N1CCOc2ccc(S(=O)(=O)N3CCC(C(=O)NCc4ccc(C)cc4)CC3)cc21,0,-2,2,-2,0,53*
O=[N+]([O-])c1ccc(C=NNc2nc(N3CCCCCC3)nc(N3CCCCCC3)n2)o1,5,/,/,/,/,/
COCCN(C(=O)CSc1ncccn1)c1c(N)n(Cc2ccccc2)c(=O)[nH]c1=O,3,4,-1,1,0,-1
Cc1ccc(NC(=O)c2ncn(CCCNCC3CCCO3)n2)cc1C (stereo unspecified),/,17,-1,/,0,81*
COC(=O)CN1C(=O)COc2ccc(S(=O)(=O)NCc3ccc(Cl)cc3)cc21,1,4,1,2,0,99*
Cc1cc(C(=O)NN=C/C=C/c2ccccc2[N+](=O)[O-])c(C)o1,8,/,/,/,/,/
NC(=NOC(=O)Oc1ccccc1)c1ccc([N+](=O)[O-])cc1,6,/,/,/,/,/
COc1ccc(C)cc1NC(=O)c1ccccc1NS(=O)(=O)c1ccc(Cl)s1,5,-24,40,-6,0,65*
COc1ccc(CC(C)=NNC(=S)Nc2ccccc2F)cc1,5,/,/,/,/,/
CCN(CC)c1ccc2cc(-c3nnc(-c4ccccc4)o3)c(=O)oc2c1,-12,12,192*,0,-2,-155
CCOc1ccc2ccccc2c1C=NNC(=O)CNC(=O)c1ccccc1F,-10,/,/,/,/,/
Cc1c(Cl)c([N+](=O)[O-])nn1CCCC(=O)Nc1cc(Oc2ccccc2)cc([N+](=O)[O-])c1,3,-16,-1,-4,-1,59*
CC(Nc1n[nH]c(=O)[nH]c1=O)C(=O)NN=Cc1ccccc1 (stereo unspecified),3,/,/,/,/,/
CP(C)(=O)CCP(=O)(c1ccccc1)c1ccccc1,0,0,-3,0,0,12
O=C(Nc1ccc([N+](=O)[O-])cc1Cl)c1cc(Cl)ccc1O,2,-42,61*,-8,-2,87*
COc1ccc2[nH]c(=O)c(CN(CCO)S(=O)(=O)c3c(C)ccc4nsnc34)cc2c1,6,19,0,2,4,-3
COc1cc2nc(C3CCC3)nc(N3CCN(c4ccccc4OC)CC3)c2cc1OC,-1,-4,0,0,2,15
O=c1cc(-c2ccc(F)cc2)oc2ccccc12,-5,35,-1,-3,4,99*
COc1ccc2cc(C=NNC(=O)c3ccc(CN(c4ccc(C)c(C)c4)S(C)(=O)=O)cc3)c(Cl)nc2c1,-26,/,/,/,/,/
Cc1ccccc1NC(=S)NN=Cc1ccc(O)cc1O,1,/,/,/,/,/
O=C(Nc1nc(-c2ccccc2)cs1)c1ccccc1NS(=O)(=O)c1ccc(F)cc1,-54,-18,65*,-6,-1,101*
Oc1c(Cl)cc(Cl)cc1/C=C/c1ccc2cccc(O)c2n1,2,-26,87*,-5,0,-102
CC(C)CC[n+]1ccccc1/C=C/c1ccc(N(C)C)cc1,12,-18,51*,-5,0,-73
Cc1ccc(C(=O)Nc2ncc([N+](=O)[O-])s2)cc1,11,-16,58*,/,0,19
O=[N+]([O-])c1ccc(S(=O)(=O)NN=Cc2cccs2)cc1,-1,/,/,/,/,/

# Assay outcomes from PubChem BioAssay.
